Compounds with a hit are over-represented: about 5.2% of the library has one in this group of screens.
ALR H2O2 inh: blocks human ALR sulfhydryl oxidase activity; P55789; purified ALR, DTT oxidation, H2O2 HRP-luminol luminescence; inhibition, % (no concentration beside the values); hit rate 3.8% among 290,000; AID 485317;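 active = mean replicate inhibition above about 79%, with every replicate also reaching it, limit read from the data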
Target sequence (P55789 whole entry, looked up): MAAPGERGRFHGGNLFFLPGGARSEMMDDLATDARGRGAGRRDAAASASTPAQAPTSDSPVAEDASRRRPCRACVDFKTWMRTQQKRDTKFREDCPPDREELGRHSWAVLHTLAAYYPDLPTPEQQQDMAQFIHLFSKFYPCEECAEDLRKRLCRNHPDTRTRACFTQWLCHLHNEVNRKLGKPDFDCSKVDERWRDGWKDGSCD
NS3 helicase inh: HCV NS3 helicase inhibition; NS3 helicase DNA unwinding, Cy5 molecular beacon fluorescence; inhibition, % at 10.9 µM; hit rate 0.56% among 290,000;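 active = inhibition above the mean of all tested compounds plus 3 SD, set per campaign, cut at about 35% in these data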;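 note: 0% = DMSO wells and 100% = thioflavine S control wells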
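Assay system: hepatitis C virus NS3 helicase domain fragment enzyme. Also added: annealed dual-labelled DNA beacon duplex, ATP-started. Timing: 1 h reaction at 25 °C, ATP-initiated. Technique: Cy5 fluorescence at 0 and 60 min, beacon hairpin quenching. Evaluation: % inhibition of unwinding. Replication: one well per compound.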
EBNA-1 inhibitor: blocks EBNA-1 binding to DNA | EBNA-1 DNA binding, fluorescence polarization | inhibition, % at 14.8 µM | hit rate 0.34% among 300,000 | AID 1950; in the data active = inhibition above about 28%
HCV core dimer: HCV core protein dimerization inhibition | TR-FRET GST/Flag-core106 dimerization, 1536-well | inhibition, % at 5 µM | hit rate 0.33% among 300,000 | AID 1899;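 active = inhibition above the mean of all tested compounds plus 3 SD, set per screening campaign, cut at about 45% in these data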
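Assay system: GST-tagged and Flag-tagged HCV core protein residues 1-106 / Times: compound-protein-antibody incubation 4 h at 22.5 °C / Signal: time-resolved FRET, ex 340 nm, em 617 and 671 nm / Evaluation: % inhibition based on acceptor/donor emission ratio / Benchmarks: wells lacking GST-core106 and wells with excess unlabelled core106 / Repeats: singlicate, one well per compound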
ZTA DNA inh: ZTA (EBV) inhibition in EBNA-1 counter-screen | P03206 | ZTA-DNA binding, fluorescence polarization | inhibition, % at 11 µM | hit rate 0.15% among 320,000; in the data active = inhibition above about 33%
Target sequence (P03206 whole entry, looked up): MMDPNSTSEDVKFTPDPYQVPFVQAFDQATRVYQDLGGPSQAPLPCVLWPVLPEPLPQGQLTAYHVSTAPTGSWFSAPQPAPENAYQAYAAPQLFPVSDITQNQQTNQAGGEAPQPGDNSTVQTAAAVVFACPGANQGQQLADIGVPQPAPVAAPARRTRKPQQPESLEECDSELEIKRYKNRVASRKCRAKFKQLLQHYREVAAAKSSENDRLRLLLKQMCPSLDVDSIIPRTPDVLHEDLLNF
PfM18AAP inh-1: blocks P. falciparum M18 aspartyl aminopeptidase. inhibition, % at 7.35 µM. AID 1822. hit rate 1.2% among 290,000. recombinant PfM18AAP, H-Glu-NHMec fluorogenic cleavage;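 active = inhibition above the campaign mean inhibition over all tested compounds plus 3 SD, cut at about 28% in these data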;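 note: 0% = plate median of test compound wells and 100% = 2 mM ZnCl2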
PfM18AAP inh-2: confirmation of Plasmodium falciparum M18 aspartyl aminopeptidase inhibitors; shares compounds with PfM18AAP inh-1; recombinant PfM18AAP, H-Glu-NHMec fluorogenic cleavage; inhibition, % at 7.35 µM; hit rate 28% among 2,400;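 active = mean inhibition over replicate wells above the hit cutoff set for the earlier primary screen, cut at about 29% in these data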;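 note: 0% = median of test compound wells and 100% = 2 mM ZnCl2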
CTSL1 counter: Cathepsin L (human) inhibition, confirmation; AID 2178; shares compounds with PfM18AAP inh-1; 2,400 tested, under 10 active; inhibition, % at 5.96 µM; purified cathepsin L1, Z-Leu-Arg-MCA fluorescence;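 active = average inhibition across replicates above the hit cutoff set in the earlier primary screen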;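 note: 0% = median of test compound wells and 100% = Z-Phe-Ala-diazomethylketone 1 µM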
* hit, by the source's call; . = no result shown.

SMILES	ALR H2O2 inh	NS3 helicase inh	EBNA-1 inhibitor	HCV core dimer	ZTA DNA inh	PfM18AAP inh-1	PfM18AAP inh-2	CTSL1 counter
COc1ccc(S(=O)(=O)N2CCc3cc4c(cc3C2C)OCCCO4)cc1 (centres undefined)	-4	3	-7	-12	9	-1	.	.
O=C(CCN1C(=O)C2C3C=CC(C4CC34)C2C1=O)Nc1ccc(Cl)cc1O (centres undefined)	2	9	-1	-1	-11	4	.	.
O=C(CSc1ncc(-c2ccccc2)[nH]1)Nc1ccccc1F	12	6	-1	-5	-6	-12	.	.
O=C1C(=O)N(Cc2ccncc2)C(c2ccccc2F)/C1=C(\O)c1ccc2c(c1)OCCO2 (centres undefined)	31	16	-1	-6	0	4	.	.
O=C(CSc1nc2ccccc2c(=O)[nH]1)c1ccc(O)c(O)c1	99*	0	10	-1	3	65*	68*	2
CC(C)Cc1nnc(NC(=O)c2cc([N+](=O)[O-])ccc2N2CCOCC2)s1	-5	0	0	4	12	0	.	.
O=C(Cc1ccc(Cl)cc1)NNC(=S)NC(=O)c1cccnc1	57	-5	3	2	-14	50*	-16	3
CC(=O)Sc1nc(-c2ccccc2)[nH]c1S(=O)(=O)c1ccc(C)cc1	10	10	-1	-14	-3	55*	5	-5
O=C(NCC1CCCO1)C1CCCN(S(=O)(=O)c2ccc(Br)cc2)C1 (centres undefined)	0	0	-3	8	12	32*	-52	-1
COC(=O)CN(n1cnnc1)S(=O)(=O)c1ccc(C)cc1	0	-2	-4	-3	16	84*	79*	-13
N#C/C(=C\c1cc(O)c(O)c(O)c1)C(N)=O	99*	9	0	-23	9	60*	26	1
COc1ccc(-n2c(=S)[nH]c3[nH]ncc3c2=O)cc1	-10	18	-7	1	-4	46*	-12	-3
COc1ccc(NC(=O)C(=O)NCC2CCCN2S(=O)(=O)c2cc(C)ccc2C)cc1 (centres undefined)	-2	.	-1	2	-3	.	.	.
O=C(NCC1CCCO1)c1cc(NS(=O)(=O)c2cccs2)cc(NS(=O)(=O)c2cccs2)c1 (centres undefined)	-4	7	-2	1	-5	-4	.	.
CCC(=O)/C=C1/Sc2ccccc2N1CC	.	-4	-3	-6	6	54*	7	4
C=CCSc1nc2ccsc2c(=O)n1-c1cccnc1	-9	-4	-3	-6	-19	-5	.	.
S=C(Nc1ccc(Br)cc1Cl)Nn1cnnc1	18	1	-1	3	-19	77*	80*	2
Cn1c(=O)[nH]c(=O)c2c1[nH]c(=S)n2CCCc1ccccc1	.	21	.	.	.	58*	41*	2
Cc1cc(OCCN2CCC(Cc3ccccc3)CC2)ccc1[N+](=O)[O-]	-41	-60	7	4	-7	-6	.	.
Cc1ccccc1-n1c(C)cc(/C=N/Nc2ccc([N+](=O)[O-])cn2)c1C	-2	5	2	2	4	45*	-31	5
O=[N+]([O-])c1ccccc1/C=C/C=N/n1c(-c2ccco2)n[nH]c1=S	4	5	-1	10	8	32*	-15	-2
CNC(=S)N/N=C/c1cn(CCOc2cccc(OC)c2)c2ccccc12	.	-13	9	6	-6	3	.	.
O=C(CN1CCOCCOCCOCC1)Nc1ccccc1	1	3	-3	-1	-17	-7	.	.
CC(=O)c1ccc(NS(=O)(=O)c2c(C)cc(C)cc2C)cc1	1	-2	-4	5	-2	-7	.	.
CCOC(=O)[C@@H]1[C@H]2COc3ccccc3[C@H]2N2C(=O)N(c3ccc(Cl)cc3)C(=O)[C@@]12C	2	-31	4	-6	4	4	.	.
COCC(=O)Nc1ccc2c(c1)OCC(=O)N2Cc1ccccc1F	-14	-6	6	11	2	-3	.	.
COc1ccc(/C=C2\N=C3CCCCCN3C2=O)cc1OC	-36	0	3	-10	-19	1	.	.
O=C(NNC(=S)NC(=O)c1cccnc1)c1ccc(Cl)cc1	66	15	-1	-2	-3	39*	-17	3

Assay outcomes as filed in PubChem BioAssay.
